The source made the active and inactive calls. No cut-off for these calls is given here.
Experiments:
Acanthamoeba polyphaga = test: Anti-amoebic activity against Acanthamoeba polyphaga ATCC 30461 assessed as inhibition of amoebic growth incubated for 48 hrs by resazurin dye based microtiter plate analysis; assay type: functional
Outline: (§1)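 Trophozoites kept axenically in PYG medium at 28 °C, grown to confluence for 48 h, then diluted to 5 × 10^4 trophozoites/mL (1 × 10^4 cells per well). Azoles added from DMSO stocks via PYG to final 0.03125–64 μg/mL (twofold series); 1% DMSO controls. Incubated 48 h at 28 °C, then 0.02% resazurin added for a further 48 h. Purple-to-pink change scored as respiring cells; MIC in triplicate.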

Acanthamoeba castellanii [1] = test: Anti-amoebic activity against Acanthamoeba castellanii ATCC 50491 assessed as inhibition of amoebic growth incubated for 48 hrs by resazurin dye based microtiter plate analysis; assay type: functional; outline: as §1
[2] = (§2) Catalytic inhibition of Acanthamoeba castellanii CYP51 expressed in Escherichia coli HMS-174 (DE3) cells assessed as inhibition of substrate induced 14alpha-demthylation using obtusifoliol as substrate incubated for 1 hr in presence of NADPH-CYP450 reductase by RP-HPLC analysis
Acanthamoeba castellanii [3] = test: as §2, with “as substrate at […] incubated for” for “as substrate incubated for”, “RP-HPLC analysis relative to control” for “RP-HPLC analysis”; details: dose 1.5 µM
[4] = Binding affinity to Acanthamoeba castellanii CYP51 expressed in Escherichia coli HMS-174 (DE3) cells assessed as dissociation constant by UV-Visible spectrophotometry
Acanthamoeba castellanii [5] = test: Substrate activity at Acanthamoeba castellanii CYP51 expressed in Escherichia coli HMS-174 (DE3) cells assessed as Kcat measured after 20 mins by Michaelis-Menten analysis
Outline: (§3)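 Full-length His6-tagged CYP51, purified by Ni-NTA, Q- and CM-Sepharose, reconstituted with rat CPR (0.5 μM P450, 2 μM CPR), 37 °C. […] Rates as nmol product/min/nmol P450 vs total substrate, fitted to Michaelis–Menten hyperbola; triplicate, mean ± SD.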

Acanthamoeba castellanii [6] = test: Substrate activity at Acanthamoeba castellanii CYP51 expressed in Escherichia coli HMS-174 (DE3) cells assessed as Kcat/Km measured after 20 mins by Michaelis-Menten analysis; outline: as §3
Acanthamoeba castellanii [7] = test: Substrate activity at Acanthamoeba castellanii CYP51 expressed in Escherichia coli HMS-174 (DE3) cells assessed as Km measured after 20 mins by Michaelis-Menten analysis; outline: as §3
Acanthamoeba castellanii [8] = test: Substrate activity at Acanthamoeba castellanii CYP51 expressed in Escherichia coli HMS-174 (DE3) cells assessed as Km measured after 60 sec by Michaelis-Menten analysis; outline: as §3
Acanthamoeba castellanii [9] = test: Substrate activity at Acanthamoeba castellanii CYP51 expressed in Escherichia coli HMS-174 (DE3) cells assessed as Kcat measured after 60 sec by Michaelis-Menten analysis; outline: as §3
Acanthamoeba castellanii [10] = test: Substrate activity at Acanthamoeba castellanii CYP51 expressed in Escherichia coli HMS-174 (DE3) cells assessed as Kcat/Km measured after 60 sec by Michaelis-Menten analysis; outline: as §3

| SMILES | MIC (Acanthamoeba polyphaga) | MIC (Acanthamoeba castellanii [1]) | inhibition (Acanthamoeba castellanii [3]) | further results |
| --- | --- | --- | --- | --- |
| O=C(N[C@@H](Cn1ccnc1)c1ccc(Cl)cc1Cl)c1ccc(-c2nnc(-c3ccccc3)o2)cc1 | > 64 µg/mL | 4 µM | – | – |
| FC(F)(F)c1ccc(N(c2cccnc2)C2CCN(c3ccc(C(F)(F)F)cn3)CC2)cc1 | – | – | – | IC50 [2]: 1300 nM |
| O=C([C@@H](c1ccc(Cl)cc1)c1cccnc1)N1CCN(c2ccc(C(F)(F)F)cc2)CC1 | – | – | – | IC50 [2]: 5500 nM |
| O=C(N[C@@H](Cn1ccnc1)c1ccc(-c2ccc(F)cc2)cc1F)c1ccc(-c2nnc(-c3ccccc3)o2)cc1 | > 64 µg/mL | > 64 µg/mL | – | – |
| CC(=O)N1CCN(c2ccc(OCC3COC(Cn4ccnc4)(c4ccc(Cl)cc4Cl)O3)cc2)CC1 (stereo not given) | – | – | inactive | – |
| CC(C)(C#N)c1cc(Cn2cncn2)cc(C(C)(C)C#N)c1 | – | – | inactive | – |
| CC[C@@H]([C@H](C)O)n1ncn(-c2ccc(N3CCN(c4ccc(OC[C@@H]5CO[C@@](Cn6cncn6)(c6ccc(F)cc6F)C5)cc4)CC3)cc2)c1=O | – | – | inactive | – |
| C[C@@H](c1nc(-c2ccc(C#N)cc2)cs1)[C@](O)(Cn1cncn1)c1ccc(F)cc1F | – | – | inactive | – |
| Clc1ccc(COC(Cn2ccnc2)c2ccc(Cl)cc2Cl)c(Cl)c1 (stereo not given) | – | – | 25% | – |
| Clc1ccccc1C(c1ccccc1)(c1ccccc1)n1ccnc1 | – | – | 82% | – |
| N#Cc1ccc(C(c2ccc(C#N)cc2)n2cncn2)cc1 | – | – | inactive | – |
| CC(C)=CCC[C@@H](C)[C@H]1CC[C@@]2(C)C3=C(CC[C@]12C)[C@@]1(C)CC[C@H](O)C(C)(C)[C@@H]1CC3 [LANOSTEROL] | – | – | – | Kd [4]: 1220 nM; kcat (Acanthamoeba castellanii [5]): 0.102 s⁻¹; kcat/Km (Acanthamoeba castellanii [6]): 2000 M⁻¹ s⁻¹; Km (Acanthamoeba castellanii [7]): 52 µM |
| C=C(CC[C@@H](C)[C@H]1CC[C@@]2(C)C3=C(CC[C@]12C)[C@@]1(C)CC[C@H](O)[C@@H](C)[C@@H]1CC3)C(C)C [OBTUSIFOLIOL] | – | – | – | Kd [4]: 30 nM; Km (Acanthamoeba castellanii [8]): 2.7 µM; kcat (Acanthamoeba castellanii [9]): 0.513 s⁻¹; kcat/Km (Acanthamoeba castellanii [10]): 190000 M⁻¹ s⁻¹ |
| O[C@@](Cn1cnnn1)(c1ccc(F)cc1F)C(F)(F)c1ccc(-c2ccc(OCC(F)(F)F)cc2)cn1 [OTESECONAZOLE] | 0.114 µM | 0.057 µM | – | – |
| C[C@@H](c1ncncc1F)[C@](O)(Cn1cncn1)c1ccc(F)cc1F [VORICONAZOLE] | 0.75 µM | 0.09 µM | 85% | IC50 [2]: 450 nM |
| N#Cc1ccc(COc2ccc(C#Cc3ccc(C(F)(F)[C@](O)(Cn4cnnn4)c4ccc(F)cc4F)nc3)cc2)cc1 [VT-1598] | 0.425 µM | 0.077 µM | – | IC50 [2]: 250 nM |
